pIC50: −log10 of the molar value. Activity calls are given as the source filed them. The rule behind the calls is not given here.
Columns and labels:
[1] = biological target: MAP kinase-interacting serine/threonine-protein kinase 1 (Homo sapiens) (UniProt Q9BUB5); test: Inhibition of human MNK1 assessed as remaining activity at 10 uM in presence of ATP by radiometric kinase assay relative to control
HT-29 = test: Induction of apoptosis in human HT-29 cells assessed as phosphorylation of H2AX on S139 in presence of gemcitabine by Western blotting analysis; type: functional, cell-based
[2] = biological target: Ribosomal protein S6 kinase alpha-1 (Homo sapiens, UniProt Q15418); test: Inhibition of human RSK1 by 33P radiometric kinase assay
[3] = biological target: Mitogen-activated protein kinase 1 (Homo sapiens) (UniProt P28482); test: Inhibition of human ERK2 assessed as remaining activity at 10 uM in presence of ATP by radiometric kinase assay relative to control
[4] = biological target: Interleukin-1 receptor-associated kinase 4 (Homo sapiens) (UniProt Q9NWZ3); test: Inhibition of human IRAK4 assessed as remaining activity at 10 uM in presence of ATP by radiometric kinase assay relative to control
Mus musculus [5] = test: In vivo inhibition of CHK1 in CRTac:Ncr-Fox1 mouse xenografted with human HT-29 cells assessed as reduction of phosphorylation of CDK1 on Y15 at 100 mg/kg, po administered for 24 hrs by Western blotting analysis; type: functional, organism-based
In short: (§1)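 HT29 s.c. xenografts in female athymic nude mice. Single gemcitabine dose 100mg/kg i.v. on day 0, then one inhibitor dose 50 or 100mg/kg p.o. (DPTW vehicle) 24h later. Tumors taken 24h after the last dose, western blotted, and signals quantified by normalizing to GAPDH.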

[6] = biological target: Tyrosine-protein kinase JAK2 (Homo sapiens) (UniProt O60674); test: Inhibition of human JAK2 assessed as remaining activity at 10 uM in presence of ATP by radiometric kinase assay relative to control
[7] = biological target: T1, Ribosomal protein S6 kinase alpha-3 (Homo sapiens, UniProt P51812); test: Inhibition of human RSK2 assessed as remaining activity at 10 uM in presence of ATP by radiometric kinase assay relative to control
[8] = Clearance in BALB/C mouse plasma at 10 mg/kg, po by LC/MS-MS analysis; type: ADME, organism-based
In short: (§2)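 Female BALB/c mice received a single 10mg/kg bolus i.v. or p.o. Plasma (and spleen homogenate) extracted with methanol containing internal standards. Concentrations were measured by LC/MS-MS and PK parameters calculated with modelling software.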

[9] = biological target: Eukaryotic elongation factor 2 kinase (Homo sapiens) (UniProt O00418); test: Inhibition of human EF2K assessed as remaining activity at 10 uM in presence of ATP by radiometric kinase assay relative to control
[10] = biological target: Serine/threonine-protein kinase BRSK1 (Homo sapiens, UniProt Q8TDC3); test: Inhibition of human BRSK1 by FRET based Z-LYTE kinase assay
[11] = biological target: Aurora kinase A (Homo sapiens) (UniProt O14965); test: Inhibition of human AuroraA assessed as remaining activity at 10 uM in presence of ATP by radiometric kinase assay relative to control
[12] = Cmax in BALB/C mouse plasma at 10 mg/kg, iv by LC/MS-MS analysis; type: ADME, organism-based; in short: as §2
[13] = Toxicity in CRTac:Ncr-Fox1 mouse xenografted with human HT-29 cells assessed as body weight at 150 mg/kg, po administered for 10 days in presence of irinotecan relative to control; type: organism-based; conditions: in vivo, 240 h, time 10 day
[14] = biological target: Homeodomain-interacting protein kinase 1 (Homo sapiens) (UniProt Q86Z02); test: Inhibition of human HIPK1 assessed as remaining activity at 10 uM in presence of ATP by radiometric kinase assay relative to control
[15] = biological target: Mitogen-activated protein kinase kinase kinase 9 (Homo sapiens) (UniProt P80192); test: Inhibition of human MLK1 assessed as remaining activity at 10 uM in presence of ATP by radiometric kinase assay relative to control
[16] = AUC (0 to t) in BALB/C mouse spleen at 10 mg/kg, po by LC/MS-MS analysis; type: ADME, organism-based
[17] = biological target: NUAK family SNF1-like kinase 1 (Homo sapiens) (UniProt O60285); test: Inhibition of human NUAK1 at 10 uM in presence of ATP by radiometric kinase assay relative to control
[18] = Half life in BALB/C mouse plasma at 10 mg/kg, po by LC/MS-MS analysis; type: ADME, organism-based
In short: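 Female BALB/c mice received a single bolus of 10mg/kg, either i.v. or p.o. The oral vehicle was DPTW (10% DMSO, 20% PEG400, 5% Tween 80, 65% water). Plasma and spleen homogenates were extracted with methanol containing internal standards. Drug levels were measured by LC/MS-MS, and pharmacokinetic parameters were calculated from the concentration-time profiles.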

Mus musculus [19] = test: In vivo inhibition of CHK1 in CRTac:Ncr-Fox1 athymic mouse xenografted with human Calu-6 cells assessed as enhanced phosphorylation of CHK1 on S345 at 150 mg/kg, po in presence of gemcitabine and carboplatin by Western blotting analysis; type: functional, organism-based
In short: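 Female CRTac:Ncr-Fox1(nu) athymic mice carried s.c. Calu6 xenografts. Tumors were taken 6h after the last inhibitor dose, lysed in CHAPS buffer, and immunoblotted with GAPDH as loading control.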

[20] = biological target: T1, Ribosomal protein S6 kinase alpha-3; test: Inhibition of human RSK2 at 10 uM in presence of ATP by radiometric kinase assay relative to control
Homo sapiens = species on record: Homo sapiens; test: Inhibition of human AMPK assessed as remaining activity at 10 uM in presence of ATP by radiometric kinase assay relative to control
[21] = biological target: T2, Dual specificity protein kinase CLK2 (Homo sapiens, UniProt P49760); test: Inhibition of human CLK2 at 10 uM in presence of ATP by radiometric kinase assay relative to control
[22] = biological target: Serine/threonine-protein kinase PAK 2 (Homo sapiens) (UniProt Q13177); test: Inhibition of human PAK2 assessed as remaining activity at 10 uM in presence of ATP by radiometric kinase assay relative to control
[23] = biological target: Vascular endothelial growth factor receptor 1 (Homo sapiens, UniProt P17948); test: Inhibition of VEGFR1 (unknown origin) by FRET based Z-LYTE kinase assay
[24] = AUC (0 to t) in BALB/C mouse spleen at 10 mg/kg, iv by LC/MS-MS analysis; type: ADME, organism-based
[25] = Toxicity in Emu-Myc driven transgenic mouse transplant model of B-cell lymphoma assessed as reduction in weight of the brachial/axillary lymph nodes at 150 mg/kg, po administered for 9 days; type: organism-based; conditions: in vivo, 216 h, time 9 day
[26] = Plasma protein binding in nude mouse at 10 uM; type: ADME, cell-free
[27] = biological target: T2, Dual specificity protein kinase CLK2; test: Inhibition of human CLK2 assessed as remaining activity at 10 uM in presence of ATP by radiometric kinase assay relative to control
Mus musculus [28] = test: In vivo inhibition of CHK1 in CRTac:Ncr-Fox1 mouse xenografted with human HT-29 cells assessed as reduction of phosphorylation of CHK1 on S296 at 100 mg/kg, po administered for 24 hrs by Western blotting analysis; type: functional, organism-based; in short: as §1

T2 sequence (P49760 whole entry, looked up): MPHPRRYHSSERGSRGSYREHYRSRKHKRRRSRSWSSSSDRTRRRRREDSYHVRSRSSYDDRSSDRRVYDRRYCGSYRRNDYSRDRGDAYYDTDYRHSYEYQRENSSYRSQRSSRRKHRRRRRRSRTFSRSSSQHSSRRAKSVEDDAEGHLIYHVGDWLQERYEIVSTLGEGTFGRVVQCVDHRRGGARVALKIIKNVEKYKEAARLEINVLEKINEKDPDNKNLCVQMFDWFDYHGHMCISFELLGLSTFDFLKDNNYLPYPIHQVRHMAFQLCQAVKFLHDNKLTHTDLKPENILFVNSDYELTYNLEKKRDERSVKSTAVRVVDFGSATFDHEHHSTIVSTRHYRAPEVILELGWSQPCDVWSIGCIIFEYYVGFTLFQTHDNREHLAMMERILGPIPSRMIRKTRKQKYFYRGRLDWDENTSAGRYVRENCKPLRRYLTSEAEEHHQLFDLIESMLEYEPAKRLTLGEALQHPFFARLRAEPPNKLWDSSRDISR
T1 sequence (P51812 whole entry): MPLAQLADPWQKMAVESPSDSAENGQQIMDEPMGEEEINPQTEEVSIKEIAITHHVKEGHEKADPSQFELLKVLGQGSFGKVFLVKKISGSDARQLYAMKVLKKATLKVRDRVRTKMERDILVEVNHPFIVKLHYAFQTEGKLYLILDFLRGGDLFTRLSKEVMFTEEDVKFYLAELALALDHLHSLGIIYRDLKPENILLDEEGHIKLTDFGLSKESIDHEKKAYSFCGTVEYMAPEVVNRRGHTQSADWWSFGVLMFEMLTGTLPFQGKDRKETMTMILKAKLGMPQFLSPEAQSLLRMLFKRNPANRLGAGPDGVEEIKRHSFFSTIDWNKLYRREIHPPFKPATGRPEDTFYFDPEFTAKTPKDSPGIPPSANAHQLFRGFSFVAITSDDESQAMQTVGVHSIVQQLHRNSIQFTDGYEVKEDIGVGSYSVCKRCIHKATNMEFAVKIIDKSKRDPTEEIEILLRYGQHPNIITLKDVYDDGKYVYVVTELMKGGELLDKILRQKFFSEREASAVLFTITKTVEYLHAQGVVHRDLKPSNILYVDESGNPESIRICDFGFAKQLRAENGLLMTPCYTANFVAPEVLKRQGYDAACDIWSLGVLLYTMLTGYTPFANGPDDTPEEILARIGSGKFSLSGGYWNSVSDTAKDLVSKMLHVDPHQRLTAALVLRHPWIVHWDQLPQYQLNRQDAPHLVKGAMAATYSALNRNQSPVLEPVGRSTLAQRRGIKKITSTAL
Chain of Eukaryotic elongation factor 2 kinase (Homo sapiens) (O00418 whole entry): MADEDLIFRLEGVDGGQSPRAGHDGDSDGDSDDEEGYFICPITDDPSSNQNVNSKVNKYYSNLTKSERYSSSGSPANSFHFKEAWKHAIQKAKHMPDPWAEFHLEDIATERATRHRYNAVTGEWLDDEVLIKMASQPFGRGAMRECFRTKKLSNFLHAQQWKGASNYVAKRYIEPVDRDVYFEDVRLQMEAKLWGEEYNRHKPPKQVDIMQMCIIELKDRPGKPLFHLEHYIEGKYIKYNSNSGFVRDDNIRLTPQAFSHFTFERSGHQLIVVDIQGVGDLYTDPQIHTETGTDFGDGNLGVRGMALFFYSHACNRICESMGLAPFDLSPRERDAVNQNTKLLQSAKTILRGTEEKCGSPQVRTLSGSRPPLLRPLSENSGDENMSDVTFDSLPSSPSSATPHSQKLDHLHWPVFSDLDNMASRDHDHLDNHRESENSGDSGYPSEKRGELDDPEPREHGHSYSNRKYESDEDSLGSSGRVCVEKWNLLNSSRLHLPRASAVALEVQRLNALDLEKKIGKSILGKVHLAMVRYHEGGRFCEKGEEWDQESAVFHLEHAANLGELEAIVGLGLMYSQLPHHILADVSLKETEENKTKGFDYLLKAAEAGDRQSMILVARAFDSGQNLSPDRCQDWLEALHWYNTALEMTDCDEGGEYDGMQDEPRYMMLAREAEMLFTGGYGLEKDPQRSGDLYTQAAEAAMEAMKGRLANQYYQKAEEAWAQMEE
Chain of Vascular endothelial growth factor receptor 1 (P17948 whole entry): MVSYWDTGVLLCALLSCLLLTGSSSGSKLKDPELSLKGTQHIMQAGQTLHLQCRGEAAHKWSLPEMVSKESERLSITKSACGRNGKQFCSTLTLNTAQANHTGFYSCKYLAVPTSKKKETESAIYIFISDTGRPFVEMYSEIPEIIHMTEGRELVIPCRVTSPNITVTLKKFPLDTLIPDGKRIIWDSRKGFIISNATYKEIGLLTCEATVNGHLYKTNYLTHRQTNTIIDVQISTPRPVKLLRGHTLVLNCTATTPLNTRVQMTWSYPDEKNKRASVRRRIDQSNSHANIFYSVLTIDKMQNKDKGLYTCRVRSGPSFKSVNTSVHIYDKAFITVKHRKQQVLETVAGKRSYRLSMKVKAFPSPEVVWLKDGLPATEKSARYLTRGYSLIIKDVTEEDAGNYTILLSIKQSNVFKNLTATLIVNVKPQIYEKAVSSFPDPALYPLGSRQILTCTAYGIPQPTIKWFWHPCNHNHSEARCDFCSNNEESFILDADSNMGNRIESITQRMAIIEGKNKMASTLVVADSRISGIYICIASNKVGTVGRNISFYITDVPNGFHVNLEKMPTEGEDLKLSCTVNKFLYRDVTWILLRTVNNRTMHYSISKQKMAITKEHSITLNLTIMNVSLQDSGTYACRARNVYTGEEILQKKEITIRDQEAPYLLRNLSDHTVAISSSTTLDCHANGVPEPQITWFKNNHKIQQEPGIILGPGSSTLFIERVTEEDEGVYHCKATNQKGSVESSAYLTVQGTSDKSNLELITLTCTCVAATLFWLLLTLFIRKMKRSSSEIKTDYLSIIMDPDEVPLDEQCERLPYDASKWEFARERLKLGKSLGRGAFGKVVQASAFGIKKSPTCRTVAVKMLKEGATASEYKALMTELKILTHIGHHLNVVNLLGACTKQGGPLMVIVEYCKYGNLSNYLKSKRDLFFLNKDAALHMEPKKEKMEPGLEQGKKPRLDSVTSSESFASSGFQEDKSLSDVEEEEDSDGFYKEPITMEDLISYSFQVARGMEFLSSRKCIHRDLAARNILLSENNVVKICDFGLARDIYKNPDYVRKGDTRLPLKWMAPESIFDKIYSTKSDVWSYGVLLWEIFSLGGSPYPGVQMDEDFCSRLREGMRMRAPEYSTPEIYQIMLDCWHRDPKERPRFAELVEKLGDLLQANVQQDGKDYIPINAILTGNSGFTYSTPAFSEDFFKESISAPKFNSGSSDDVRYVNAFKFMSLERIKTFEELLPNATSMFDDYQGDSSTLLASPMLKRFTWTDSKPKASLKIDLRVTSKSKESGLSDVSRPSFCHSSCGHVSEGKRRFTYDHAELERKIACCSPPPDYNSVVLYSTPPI
Chain of MAP kinase-interacting serine/threonine-protein kinase 1 (Homo sapiens) (Q9BUB5 whole entry, looked up): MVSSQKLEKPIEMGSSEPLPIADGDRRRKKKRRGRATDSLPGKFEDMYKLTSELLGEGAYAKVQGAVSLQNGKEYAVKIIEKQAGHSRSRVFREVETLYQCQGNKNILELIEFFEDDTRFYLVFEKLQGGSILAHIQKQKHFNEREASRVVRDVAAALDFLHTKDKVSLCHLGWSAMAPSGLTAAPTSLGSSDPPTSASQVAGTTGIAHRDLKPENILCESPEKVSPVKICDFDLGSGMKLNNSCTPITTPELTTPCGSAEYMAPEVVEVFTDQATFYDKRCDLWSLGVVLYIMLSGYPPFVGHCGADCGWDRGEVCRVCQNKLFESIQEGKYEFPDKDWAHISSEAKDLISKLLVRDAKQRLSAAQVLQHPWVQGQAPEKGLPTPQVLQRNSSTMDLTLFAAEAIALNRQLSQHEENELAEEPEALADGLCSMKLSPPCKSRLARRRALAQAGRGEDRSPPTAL
Chain of Serine/threonine-protein kinase PAK 2 (Homo sapiens) (Q13177 whole entry): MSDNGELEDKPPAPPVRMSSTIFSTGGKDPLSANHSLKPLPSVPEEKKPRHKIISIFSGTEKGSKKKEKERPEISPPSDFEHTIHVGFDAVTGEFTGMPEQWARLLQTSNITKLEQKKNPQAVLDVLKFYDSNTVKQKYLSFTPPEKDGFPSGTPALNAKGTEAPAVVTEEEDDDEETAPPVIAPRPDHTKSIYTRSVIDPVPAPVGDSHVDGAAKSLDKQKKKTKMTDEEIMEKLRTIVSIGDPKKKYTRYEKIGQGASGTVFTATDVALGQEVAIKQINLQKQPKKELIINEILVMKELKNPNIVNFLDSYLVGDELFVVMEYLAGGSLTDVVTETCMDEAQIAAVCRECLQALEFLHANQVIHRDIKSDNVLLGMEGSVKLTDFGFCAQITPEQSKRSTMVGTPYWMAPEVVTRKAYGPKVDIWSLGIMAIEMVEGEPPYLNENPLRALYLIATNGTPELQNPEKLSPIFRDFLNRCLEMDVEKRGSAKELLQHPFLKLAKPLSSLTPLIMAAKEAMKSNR
Chain of NUAK family SNF1-like kinase 1 (Homo sapiens) (O60285 whole entry): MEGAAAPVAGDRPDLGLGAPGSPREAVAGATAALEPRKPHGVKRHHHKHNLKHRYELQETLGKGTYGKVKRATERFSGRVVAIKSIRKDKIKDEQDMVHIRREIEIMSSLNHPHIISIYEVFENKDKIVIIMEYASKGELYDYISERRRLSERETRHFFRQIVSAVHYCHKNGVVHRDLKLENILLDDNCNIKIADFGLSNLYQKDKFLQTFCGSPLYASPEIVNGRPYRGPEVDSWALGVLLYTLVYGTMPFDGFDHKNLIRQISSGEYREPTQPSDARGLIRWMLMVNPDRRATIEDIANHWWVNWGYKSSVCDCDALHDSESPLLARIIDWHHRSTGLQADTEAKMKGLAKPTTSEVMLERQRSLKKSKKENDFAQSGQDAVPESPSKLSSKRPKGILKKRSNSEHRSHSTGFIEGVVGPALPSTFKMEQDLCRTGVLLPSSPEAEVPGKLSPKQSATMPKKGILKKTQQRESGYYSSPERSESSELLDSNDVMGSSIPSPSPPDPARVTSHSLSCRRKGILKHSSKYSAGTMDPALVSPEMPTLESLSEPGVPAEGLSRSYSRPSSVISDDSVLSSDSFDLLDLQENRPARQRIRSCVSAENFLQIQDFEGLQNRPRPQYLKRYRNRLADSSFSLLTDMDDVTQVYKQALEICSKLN

With N#Cc1cnc(Nc2cc(NC[C@H]3CNCCO3)c(C(F)(F)F)cn2)cn1 [SRA-737] the Activity [1] was 62%, the Activity (HT-29) was “Active” and the pIC50 [2] was 6.44. The Activity [3] was 98%, the Activity [4] was 73% and the Activity (Mus musculus [5]) was “Active”. The Activity [6] was 37%, the Activity [7] was 19% and the CL/F [8] was 36 mL/min/kg. The Activity [9] was 98%, the pIC50 [10] was 5.78 and the Activity [11] was 75%. The Cmax [12] was 4 µM, the Activity [13] was 98% and the Activity [14] was 77%. It also gave an Activity [15] of 75%, an AUC(0-t) [16] of 222 µM·h and an inhibition [17] of 94%. For the same compound, the half-life [18] was 2.85 h, the Activity (Mus musculus [19]) was “Active” and the inhibition [20] was 81%. It also gave an Activity (Homo sapiens) of 32%, an inhibition [21] of 94% and an Activity [22] of 96%. For the same compound, the pIC50 [23] was 4.80, the AUC(0-t) [24] was 262 µM·h and the Activity [25] was “Toxic”. For the same compound, the PPB [26] was 75.6%, the Activity [27] was 6% and the Activity (Mus musculus [28]) was “Active”.
